According to ChEMBL document CHEMBL1139389, “Discovery of the Poly(ADP-ribose) polymerase (PARP) inhibitor 2-[(R)-2-methylpyrrolidin-2-yl]-1H-benzimidazole-4-carboxamide (ABT-888) for the treatment of cancer” (J Med Chem, 2009):

What was measured:
[1] = Half life in CD1 mouse at 3 mg/kg, iv; type: ADME, organism-based; parameters: dose 3 mg/kg, route intravenous; settings: in vivo
Outline: (§1)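 Mouse PK: oral dose 10 mg/kg in 2.5% EtOH, 1 drop Tween-80, 25% PEG400 in PBS; iv dose 3 mg/kg in 2.5% EtOH, 5% DMSO, 1 drop Tween-80, 25% PEG400 in PBS. Oral bioavailability, iv half-life, oral AUC and Cmax derived from plasma profiles.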

[2] = AUC in CD1 mouse at 10 mg/kg, po; type: ADME, organism-based; parameters: dose 10 mg/kg, route oral; settings: plasma; outline: as §1
[3] = Oral bioavailability in CD1 mouse at 10 mg/kg; type: ADME, organism-based; settings: in vivo; outline: as §1
[4] = biological target: Poly [ADP-ribose] polymerase 2 (Homo sapiens, UniProt Q9UGN5); experiment: Inhibition of human recombinant PARP2
[5] = Cmax in CD1 mouse at 10 mg/kg, po; type: ADME, organism-based; parameters: dose 10 mg/kg, route oral; settings: in vivo; outline: as §1
[6] = Half life in cynomolgus monkey at 2.5 mg/kg, iv; type: ADME, organism-based, Macaca fascicularis; parameters: dose 2.5 mg/kg, route intravenous; settings: in vivo
[7] = Cmax in Beagle dog at 2.5 mg/kg, po; type: ADME, organism-based, Canis lupus familiaris; parameters: dose 2.5 mg/kg, route oral; settings: in vivo
[8] = Clearance in CD1 mouse at 10 mg/kg; type: ADME, organism-based; parameters: dose 10 mg/kg; settings: in vivo
Outline: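 Mouse pharmacokinetics. Oral dose of 10 mg/kg in 2.5% EtOH, 1 drop Tween-80 and 25% PEG400 in PBS. Intravenous dose of 3 mg/kg in 2.5% EtOH, 5% DMSO, 1 drop Tween-80 and 25% PEG400 in PBS.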

[9] = Oral bioavailability in Beagle dog at 2.5 mg/kg; type: ADME, organism-based, Canis lupus familiaris; settings: in vivo
[10] = Volume of distribution at steady state in Beagle dog at 2.5 mg/kg; type: ADME, organism-based, Canis lupus familiaris; parameters: dose 2.5 mg/kg; settings: in vivo, read-out: Vdss
[11] = Oral bioavailability in cynomolgus monkey at 2.5 mg/kg; type: ADME, organism-based, Macaca fascicularis; settings: in vivo
[12] = Volume of distribution at steady state in CD1 mouse at 10 mg/kg; type: ADME, organism-based; parameters: dose 10 mg/kg; settings: in vivo, read-out: Vdss
[13] = Clearance in Beagle dog at 2.5 mg/kg; type: ADME, organism-based, Canis lupus familiaris; parameters: dose 2.5 mg/kg; settings: in vivo
[14] = Cmax in cynomolgus monkey at 2.5 mg/kg, po; type: ADME, organism-based, Macaca fascicularis; parameters: dose 2.5 mg/kg, route oral; settings: in vivo
[15] = Oral bioavailability in Sprague-Dawley rat at 5 mg/kg; type: ADME, organism-based; settings: in vivo
[16] = Volume of distribution at steady state in Sprague-Dawley rat at 5 mg/kg; type: ADME, organism-based; parameters: dose 5 mg/kg; settings: in vivo, read-out: Vdss
[17] = AUC in Beagle dog at 2.5 mg/kg, po; type: ADME, organism-based, Canis lupus familiaris; parameters: dose 2.5 mg/kg, route oral; settings: plasma
[18] = Volume of distribution at steady state in cynomolgus monkey at 2.5 mg/kg; type: ADME, organism-based, Macaca fascicularis; parameters: dose 2.5 mg/kg; settings: in vivo, read-out: Vdss
[19] = AUC in Sprague-Dawley rat at 5 mg/kg, po; type: ADME, organism-based; parameters: dose 5 mg/kg, route oral; settings: plasma
[20] = Half life in Sprague-Dawley rat at 5 mg/kg, iv; type: ADME, organism-based; parameters: dose 5 mg/kg, route intravenous; settings: in vivo
[21] = AUC in cynomolgus monkey at 2.5 mg/kg, po; type: ADME, organism-based, Macaca fascicularis; parameters: dose 2.5 mg/kg, route oral; settings: plasma
[22] = Clearance in Sprague-Dawley rat at 5 mg/kg; type: ADME, organism-based; parameters: dose 5 mg/kg; settings: in vivo
[23] = Half life in Beagle dog at 2.5 mg/kg, iv; type: ADME, organism-based, Canis lupus familiaris; parameters: dose 2.5 mg/kg, route intravenous; settings: in vivo
[24] = Clearance in cynomolgus monkey at 2.5 mg/kg; type: ADME, organism-based, Macaca fascicularis; parameters: dose 2.5 mg/kg; settings: in vivo
[25] = Cmax in Sprague-Dawley rat at 5 mg/kg, po; type: ADME, organism-based; parameters: dose 5 mg/kg, route oral; settings: in vivo

Poly [ADP-ribose] polymerase 2, sequence (Q9UGN5 whole entry): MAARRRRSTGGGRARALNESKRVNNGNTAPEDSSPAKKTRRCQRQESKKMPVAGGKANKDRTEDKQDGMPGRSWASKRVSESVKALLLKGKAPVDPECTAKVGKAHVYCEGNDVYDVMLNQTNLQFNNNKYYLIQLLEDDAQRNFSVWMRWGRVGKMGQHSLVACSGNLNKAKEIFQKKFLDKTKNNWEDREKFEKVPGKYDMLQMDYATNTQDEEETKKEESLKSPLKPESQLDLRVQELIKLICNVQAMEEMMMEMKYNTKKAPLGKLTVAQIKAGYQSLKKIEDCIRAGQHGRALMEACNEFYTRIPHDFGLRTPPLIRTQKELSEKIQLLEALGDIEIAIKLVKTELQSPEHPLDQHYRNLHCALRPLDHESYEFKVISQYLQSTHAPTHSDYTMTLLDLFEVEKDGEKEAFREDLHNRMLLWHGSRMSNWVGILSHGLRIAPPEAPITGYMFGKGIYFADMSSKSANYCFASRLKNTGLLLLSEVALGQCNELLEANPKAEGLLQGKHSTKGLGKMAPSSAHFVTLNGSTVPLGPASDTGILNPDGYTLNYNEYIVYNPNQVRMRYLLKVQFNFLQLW

Row | half-life [1] [h] | AUC [2] [ng·h/mL] | bioavailability [3] [%] | Ki [4] [nM] | Cmax [5] [ng/mL] | SMILES | other results
1 | 0.5 | 1500 | 100 | 4 | 1000 | C[C@]1(c2nc3c(C(N)=O)cc(F)cc3[nH]2)CCCN1 | –
2 | 1.2 | 400 | 20 | 2 | 100 | CC1(c2nc3c(C(N)=O)cccc3[nH]2)CCNCC1 | –
3 | 1.4 | 1000 | 100 | – | 500 | CC(C)N1CCC(C)(c2nc3c(C(N)=O)cccc3[nH]2)C1 (configuration not stated) | –
4 | 1.2 | 1100 | 66 | – | 800 | C[C@@]1(c2nc3c(C(N)=O)cccc3[nH]2)CCCN1 | half-life [6]: 1.5 h; Cmax [7]: 500 ng/mL; clearance [8]: 103 mL/min/kg; bioavailability [9]: 48%; Vd [10]: 2.9 L/kg; bioavailability [11]: 39%; Vd [12]: 10.3 L/kg; clearance [13]: 15 mL/min/kg; Cmax [14]: 200 ng/mL; bioavailability [15]: 72%; Vd [16]: 7.5 L/kg; AUC [17]: 1400 ng·h/mL; Vd [18]: 3 L/kg; AUC [19]: 1900 ng·h/mL; half-life [20]: 2.4 h; AUC [21]: 700 ng·h/mL; clearance [22]: 33.3 mL/min/kg; half-life [23]: 2.2 h; clearance [24]: 23.3 mL/min/kg; Cmax [25]: 600 ng/mL
5 | 0.55 | 200 | 36 | – | 100 | CN1CCCC1(C)c1nc2c(C(N)=O)cccc2[nH]1 (configuration not stated) | –
